Among the data in ChEMBL document CHEMBL1221199, “Structure-guided development of affinity probes for tyrosine kinases using chemical genetics” (Nat Chem Biol, 2007) are IC50 and inhibition values, retold here.

SMILES strings stand for the structures. The source made the active and inactive calls. The calls are words filed in the database; no cut-off is given here.

What is called IC50 is the midpoint of a concentration-inhibition curve.

In test [1] the target is Tyrosine-protein kinase Fyn (Homo sapiens, UniProt P06241, T342G). The test is described as follows: Inhibition of Fyn T342G mutant expressed in Escherichia coli C43 by radioactive phosphotransfer assay.
The nature of test [2]: Inhibition of c-src T338G mutant by radioactive phosphotransfer assay. Put shortly: (§1)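 Kinase-domain c-Src variants (T338G, S345C, T338G/S345C) were made by site-directed mutagenesis and expressed in E. coli BL21(DE3) co-transformed with YopH, GroEL and trigger factor. Protein was quantified by A280 and stored at −80 °C. Radioactive phosphotransfer assays were run in triplicate across a range of inhibitor concentrations.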

The target in test [3] is Tyrosine-protein kinase Fyn (Homo sapiens, UniProt P06241, S349C). The test is described as follows: Inhibition of Fyn S349C mutant in expressed in Escherichia coli C43 by radioactive phosphotransfer assay.
Test [4] deals with Tyrosine-protein kinase Fyn (Homo sapiens, UniProt P06241, S349C/T342G). Put plainly: Inhibition of Fyn T342G/S349C double mutant expressed in Escherichia coli C43 by radioactive phosphotransfer assay.
Test [5] in a line: Inhibition of c-src T338G/S345C double mutant by radioactive phosphotransfer assay. A digest of the protocol:
as §1

Test [6] has as its target Tyrosine-protein kinase Fyn (Homo sapiens, UniProt P06241). The test is described as follows: Inhibition of Fyn expressed in Escherichia coli C43 by radioactive phosphotransfer assay.
Test [7] deals with Proto-oncogene tyrosine-protein kinase Src (Gallus gallus) (UniProt P00523). Put plainly: Inhibition of c-src in by radioactive phosphotransfer assay.
In test [8] the target is T1, Epidermal growth factor receptor (Homo sapiens, UniProt P00533). Put plainly: Inhibition of human recombinant EGFR expressed in baculovirus-infected Sf9 cells by radioactive phosphotransfer assay. It counts as cell-based.
For test [9], the target named is T1, Epidermal growth factor receptor. The test is described as follows: Inhibition of […] EGFR3 phosphorylation transfected in mouse NIH/3T3 cells at 0.1 to 2 uM by radioactive phosphotransfer assay. It counts as cell-based. The conditions noted are these: NIH3T3, in the assay text read “immunoblotting” for “radioactive phosphotransfer assay”. Put shortly:
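Mouse NIH-3T3 fibroblasts lacking detectable endogenous EGFR, retrovirally transduced with analog-sensitive EGFR-as3 and hygromycin-selected, then grown in DMEM/10% FBS. Inhibitor at 0.1, 1.0 or 2.0 µM (1.2% DMSO), with or without EGF 100 ng/ml for 30 min before harvest. Equal lysate protein run on SDS-PAGE; anti-phosphotyrosine (4G10) immunoblot detected by ECL, with EGFR blot alongside.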

The target is the same in test [10]. The test is described as follows: Inhibition of EGFR3 transfected in EGF-stimulated mouse NIH/3T3 cells assessed as reduction of receptor-mediated Erk2 phosphorylation at 0.037 to 1 uM by radioactive phosphotransfer assay. The conditions noted are these: NIH3T3, in the assay text read “immunoblotting” for “radioactive phosphotransfer assay”. In kind it is cell-based. Put shortly: (§2)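 Transduced 3T3:EGFR-as3 cells were serum-starved overnight in 0.5% FBS, then given three-fold inhibitor dilutions from 1 µM to 37 nM (1% DMSO) for 1.5 h. […] Protein-normalised lysates were separated by SDS-PAGE, fluorescence-scanned, then immunoblotted for downstream phosphorylation. Run in duplicate.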
For orientation: In western blotting, separated proteins are transferred to a membrane and probed.

For test [11] the target is unchanged. The test is described as follows: Inhibition of EGFR3 transfected in EGF-stimulated mouse NIH/3T3 cells assessed as reduction of receptor-mediated Akt phosphorylation at 0.037 to 1 uM by radioactive phosphotransfer assay. It counts as cell-based. To be noted: NIH3T3, in the assay text read “immunoblotting” for “radioactive phosphotransfer assay”. Put shortly:
as §2

For test [12] the target is unchanged. The test is described as follows: Inhibition of EGFR3 transfected in EGF-stimulated mouse NIH/3T3 cells assessed as reduction of receptor-mediated Erk1 phosphorylation at 0.037 to 1 uM by radioactive phosphotransfer assay. It counts as cell-based. To be noted: NIH3T3, in the assay text read “immunoblotting” for “radioactive phosphotransfer assay”. Put shortly:
as §2

Test [13] has the same target. To be noted: NIH3T3; at 0.1 to 2 µM.

Tyrosine-protein kinase Fyn (Homo sapiens, UniProt P06241, T342G), sequence (P06241 2-537 T342G limits assumed): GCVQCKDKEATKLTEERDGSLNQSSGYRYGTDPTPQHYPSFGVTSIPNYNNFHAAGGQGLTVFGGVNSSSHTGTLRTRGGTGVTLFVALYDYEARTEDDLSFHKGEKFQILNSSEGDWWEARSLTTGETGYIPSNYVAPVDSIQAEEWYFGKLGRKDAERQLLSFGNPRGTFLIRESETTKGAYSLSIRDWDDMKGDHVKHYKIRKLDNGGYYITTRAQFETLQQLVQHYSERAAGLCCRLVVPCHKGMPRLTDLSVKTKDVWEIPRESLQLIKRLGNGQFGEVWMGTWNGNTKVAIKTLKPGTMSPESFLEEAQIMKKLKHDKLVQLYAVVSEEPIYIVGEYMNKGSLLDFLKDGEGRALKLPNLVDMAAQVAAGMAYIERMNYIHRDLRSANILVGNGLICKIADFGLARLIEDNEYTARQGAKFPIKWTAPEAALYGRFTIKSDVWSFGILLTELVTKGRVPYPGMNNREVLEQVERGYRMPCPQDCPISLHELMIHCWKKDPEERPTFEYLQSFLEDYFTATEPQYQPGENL
Tyrosine-protein kinase Fyn (Homo sapiens, UniProt P06241), sequence (P06241 whole entry): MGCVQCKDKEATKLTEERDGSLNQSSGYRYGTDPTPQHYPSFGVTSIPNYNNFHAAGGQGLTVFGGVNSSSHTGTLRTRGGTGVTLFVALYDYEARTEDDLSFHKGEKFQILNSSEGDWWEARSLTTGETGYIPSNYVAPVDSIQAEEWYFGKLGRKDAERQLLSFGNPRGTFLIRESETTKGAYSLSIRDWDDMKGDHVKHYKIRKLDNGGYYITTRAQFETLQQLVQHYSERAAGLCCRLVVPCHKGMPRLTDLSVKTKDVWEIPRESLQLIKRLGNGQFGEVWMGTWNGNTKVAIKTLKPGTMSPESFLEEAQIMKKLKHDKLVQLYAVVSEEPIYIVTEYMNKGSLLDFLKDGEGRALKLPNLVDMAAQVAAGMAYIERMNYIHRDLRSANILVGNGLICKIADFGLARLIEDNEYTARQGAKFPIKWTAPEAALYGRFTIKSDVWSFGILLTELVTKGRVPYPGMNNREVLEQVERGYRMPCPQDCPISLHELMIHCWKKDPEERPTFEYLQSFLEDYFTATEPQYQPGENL
Tyrosine-protein kinase Fyn (Homo sapiens, UniProt P06241, S349C/T342G), sequence (P06241 2-537 T342G/S349C limits assumed): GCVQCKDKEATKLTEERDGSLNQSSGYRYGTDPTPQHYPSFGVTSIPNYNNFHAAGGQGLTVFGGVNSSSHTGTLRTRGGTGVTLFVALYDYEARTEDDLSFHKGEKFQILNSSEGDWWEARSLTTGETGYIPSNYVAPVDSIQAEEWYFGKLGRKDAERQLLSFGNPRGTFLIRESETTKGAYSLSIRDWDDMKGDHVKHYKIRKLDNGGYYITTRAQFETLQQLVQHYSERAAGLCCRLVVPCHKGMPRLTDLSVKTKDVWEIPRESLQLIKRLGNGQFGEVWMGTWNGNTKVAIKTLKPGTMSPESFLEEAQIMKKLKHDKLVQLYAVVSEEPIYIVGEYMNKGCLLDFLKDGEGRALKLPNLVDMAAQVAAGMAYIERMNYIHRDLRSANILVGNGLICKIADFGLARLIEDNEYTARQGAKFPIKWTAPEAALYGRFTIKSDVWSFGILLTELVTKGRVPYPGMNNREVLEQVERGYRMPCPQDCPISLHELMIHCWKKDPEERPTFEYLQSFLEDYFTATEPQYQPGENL
Tyrosine-protein kinase Fyn (Homo sapiens, UniProt P06241, S349C), sequence (P06241 2-537 S349C limits assumed): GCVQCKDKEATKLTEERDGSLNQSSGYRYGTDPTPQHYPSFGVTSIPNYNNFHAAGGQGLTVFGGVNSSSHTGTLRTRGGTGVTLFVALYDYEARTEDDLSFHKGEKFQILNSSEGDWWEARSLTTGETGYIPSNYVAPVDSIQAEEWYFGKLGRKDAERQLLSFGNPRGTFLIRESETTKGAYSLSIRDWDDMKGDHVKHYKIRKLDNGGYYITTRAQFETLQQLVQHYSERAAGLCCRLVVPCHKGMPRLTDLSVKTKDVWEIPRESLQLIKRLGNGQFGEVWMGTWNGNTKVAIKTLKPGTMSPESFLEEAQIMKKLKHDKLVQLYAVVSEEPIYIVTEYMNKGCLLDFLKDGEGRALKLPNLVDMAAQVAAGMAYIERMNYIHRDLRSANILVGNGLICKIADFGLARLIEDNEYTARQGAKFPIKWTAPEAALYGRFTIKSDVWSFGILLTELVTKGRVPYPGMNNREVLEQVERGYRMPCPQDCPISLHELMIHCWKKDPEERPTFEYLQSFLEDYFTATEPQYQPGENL
T1 sequence (P00533 whole entry): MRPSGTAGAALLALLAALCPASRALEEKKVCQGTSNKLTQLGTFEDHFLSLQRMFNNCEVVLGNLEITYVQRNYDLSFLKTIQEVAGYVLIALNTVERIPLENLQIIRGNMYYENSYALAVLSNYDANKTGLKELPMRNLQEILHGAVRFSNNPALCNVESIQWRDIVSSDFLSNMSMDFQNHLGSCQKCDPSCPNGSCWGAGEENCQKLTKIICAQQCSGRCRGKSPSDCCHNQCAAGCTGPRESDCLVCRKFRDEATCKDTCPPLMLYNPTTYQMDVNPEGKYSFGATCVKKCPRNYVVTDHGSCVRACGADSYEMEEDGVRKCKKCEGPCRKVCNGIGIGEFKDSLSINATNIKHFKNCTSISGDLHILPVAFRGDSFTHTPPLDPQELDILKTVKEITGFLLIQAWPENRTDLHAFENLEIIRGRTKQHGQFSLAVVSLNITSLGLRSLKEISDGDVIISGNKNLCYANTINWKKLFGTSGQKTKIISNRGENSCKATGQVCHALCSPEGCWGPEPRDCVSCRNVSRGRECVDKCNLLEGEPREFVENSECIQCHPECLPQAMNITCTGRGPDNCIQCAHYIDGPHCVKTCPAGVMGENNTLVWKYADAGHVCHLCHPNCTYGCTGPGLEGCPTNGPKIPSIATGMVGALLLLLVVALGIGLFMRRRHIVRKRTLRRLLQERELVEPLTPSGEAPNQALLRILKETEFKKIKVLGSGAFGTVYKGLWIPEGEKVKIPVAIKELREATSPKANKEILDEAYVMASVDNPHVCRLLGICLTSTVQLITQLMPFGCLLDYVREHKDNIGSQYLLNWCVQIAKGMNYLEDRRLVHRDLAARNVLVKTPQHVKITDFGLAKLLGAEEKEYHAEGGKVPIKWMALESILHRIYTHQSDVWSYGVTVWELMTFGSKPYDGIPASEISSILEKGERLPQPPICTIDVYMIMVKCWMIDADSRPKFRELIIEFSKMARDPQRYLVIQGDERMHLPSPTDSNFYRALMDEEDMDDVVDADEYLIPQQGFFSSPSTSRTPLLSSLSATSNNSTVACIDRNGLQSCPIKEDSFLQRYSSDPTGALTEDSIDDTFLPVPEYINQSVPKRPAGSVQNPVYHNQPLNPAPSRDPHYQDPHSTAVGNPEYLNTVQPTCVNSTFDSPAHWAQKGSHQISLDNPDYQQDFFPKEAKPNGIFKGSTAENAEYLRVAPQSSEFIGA

As to `C=CC(=O)Nc1ccc2ncnc(Nc3ccc(C(C)C)cc3)c2c1`, the IC50 is 2200 nM in test [1]; 357 nM in test [2]; 340 nM in test [3]; 32 nM in test [4]; 16 nM in test [5]; greater than 300000 nM in test [6]. In addition, the IC50 in test [7] was greater than 27000 nM.
On to `C=CC(=O)Nc1ccc2ncnc(Nc3ccc(Br)cc3)c2c1`, for which the IC50 in [1] is 4650 nM; in test [2] it was 1740 nM; in [3], 34 nM; in [4], 19 nM; in test [5] it was 37 nM; in test [6], greater than 300000 nM. Further, the 50% inhibitory concentration (IC50) in [7] was greater than 27000 nM.
Regarding `C=CC(=O)Nc1ccc2ncnc(Nc3cccc(Br)c3)c2c1`, the concentration for half-maximal inhibition (IC50) in test [1] was 420 nM; in test [2] it was 173 nM; in test [3], 42 nM; in test [4], 1 nM; in [5], 1 nM; in test [6] it was greater than 300000 nM.
With `C=CC(=O)Nc1ccc2ncnc(Nc3ccc(-c4ccccc4)cc3)c2c1`, the IC50 in [1] was 9700 nM; in test [2], 374 nM; in test [3], 760 nM; in test [4] it was 107 nM; in [5] it was 13 nM; in test [6], greater than 300000 nM. Besides, the half-inhibitory concentration (IC50) in [7] is greater than 27000 nM.
With `C=CC(=O)Nc1ccc2ncnc(Nc3ccccc3)c2c1`, the IC50 in [1] was 1100 nM; in test [2], 1570 nM; in [3], 5 nM; in test [4], 6 nM; in [5] it was 20 nM; in test [6], 3700 nM. Besides, the figures for the 50% inhibitory concentration (IC50) in test [7] and in test [8] were greater than 27000 nM and less than 1 nM, respectively.
Turning to `C=CC(=O)Nc1ccc2ncnc(NCCc3ccccc3)c2c1`, the 50% inhibitory concentration (IC50) turned out to be 3800 nM in [1]; 551 nM in test [2]; 1400 nM in test [3]; 88 nM in [4]; 109 nM in [5]; 40000 nM in test [6]. In test [7], the IC50 was greater than 27000 nM.
As for `C=CC(=O)Nc1ccc2ncnc(NCc3cccc4ccccc34)c2c1`, the IC50 in test [1] is 1500 nM; in test [2], 123 nM; in test [3], 1700 nM; in test [4], 150 nM; in test [5], 24 nM; in test [6], 32000 nM. Moreover, in test [7], the IC50 was greater than 27000 nM.
Take `CCC(=O)Nc1ccc2ncnc(Nc3ccc(C(C)(C)C)cc3)c2c1`: the IC50 is 1500 nM in test [1]; 218 nM in test [2]; greater than 300000 nM in test [3]; 540 nM in test [4]; 254 nM in [5]; greater than 300000 nM in test [6]. The IC50 in test [7] was greater than 27000 nM.
With `C=CC(=O)Nc1ccc2ncnc(Nc3ccc4ccccc4c3)c2c1`, the IC50 in test [1] came to 1800 nM; in [2] it was 1360 nM; in [3], 32 nM; in test [4], 3 nM; in test [5] it was 13 nM; in test [6], 18100 nM. Further, the IC50 in test [7] was greater than 27000 nM.
`C=CC(=O)Nc1ccc2ncnc(Nc3ccc(C(C)(C)C)cc3)c2c1`: the IC50 is 900 nM in test [1]; 187 nM in [2]; 8400 nM in [3]; 24 nM in [4]; 5 nM in test [5]; greater than 300000 nM in test [6]. The IC50 is greater than 27000 nM in test [7] and 689 nM in test [8]. Also, the inhibition result in test [9], in test [10], in test [11] and in [12] was “Active” throughout. The inhibition result in [13] was “inactive”.
For the molecule `C=CC(=O)Nc1ccc2ncnc(Nc3cccc4ccccc34)c2c1`, the IC50 in [1] turned out to be 2100 nM; in test [2] it was 1270 nM; in test [3] it was 670 nM; in test [4] it was 30 nM; in test [5], 27 nM; in [6] it was 16300 nM. In test [7], the IC50 turned out to be 16300 nM.
